According to ChEMBL document CHEMBL1155733, “Flavonoid, iridoid, and lignan glycosides from Putoria calabrica” (J Nat Prod, 2001):
The source made the active and inactive calls. No cut-off for these calls is given here.

Experiments:
[1] = Antioxidant activity assessed as radical scavenging activity in FMLP-stimulated human PMNC by chemiluminescence assay; format: functional
Summary of the method: (§1)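 Human PMNs in HBSS (5 × 10⁶ cells/ml) preincubated 30 min at 37 °C with luminol (0.2 mM, as added) and test solution (ethanol stock diluted in HBSS). Stimulated with FMLP (0.5 μM, as added). Luminol-enhanced chemiluminescence recorded in cpm for 15 min at 37 °C. Area under the curve expressed as % of compound-free control; five measurements per concentration, averaged. Quercetin served as positive control.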

Homo sapiens = organism: Homo sapiens; experiment: Antioxidant activity assessed as radical scavenging activity in FMLP-stimulated human PMNC up to 30 uM by chemiluminescence assay; format: functional; summary of the method: as §1

| Structure (SMILES) | IC50 [1] [nM] | Activity (Homo sapiens) |
| --- | --- | --- |
| C[C@@H]1O[C@@H](O[C@H]2[C@H](Oc3c(-c4ccc(O)c(O)c4)oc4cc(O[C@@H]5O[C@H](CO)[C@@H](O)[C@H](O)[C@H]5O)cc(O)c4c3=O)OC[C@H](O)[C@@H]2O)[C@H](O)[C@H](O)[C@H]1O [CALABRICOSIDE A] | 250 |  |
| CSC(=O)OCC1=C[C@H](O)[C@H]2C(C(=O)O)=CO[C@@H](O[C@@H]3O[C@@H](CO)[C@@H](O)[C@@H](O)[C@H]3O)[C@H]12 |  | inactive |
| C[C@@H]1O[C@@H](O[C@H]2[C@H](Oc3c(-c4ccc(O)c(O)c4)oc4cc(O[C@@H]5O[C@H](CO)[C@@H](O)[C@H](O)[C@H]5O)cc(O)c4c3=O)OC[C@H](O)[C@@H]2O)[C@H](O)[C@H](O)[C@H]1OC(=O)/C=C/c1ccc(O)c(O)c1 [CALABRICOSIDE B] | 300 |  |
| CC(=O)OCC1=C[C@@H]2OC(=O)C3=CO[C@@H](O[C@@H]4O[C@H](CO)[C@@H](O)[C@H](O)[C@H]4O)[C@H]1[C@@H]32 |  | inactive |
| O=C1O[C@H]2C=C(CO)[C@H]3[C@H](O[C@@H]4O[C@H](CO)[C@@H](O)[C@H](O)[C@H]4O)OC=C1[C@H]32 |  | inactive |
| COc1cc(C[C@H]2CO[C@@H](c3ccc(O[C@@H]4O[C@H](CO)[C@@H](O)[C@H](O)[C@H]4O)c(OC)c3)[C@H]2CO)ccc1O[C@@H]1O[C@H](CO)[C@@H](O)[C@H](O)[C@H]1O |  | inactive |
| COc1cc([C@H]2OC[C@H]3[C@@H]2CO[C@@H]3c2cc(OC)c(O[C@@H]3O[C@H](CO)[C@@H](O)[C@H](O)[C@H]3O)c(OC)c2)cc(OC)c1O[C@@H]1O[C@H](CO)[C@@H](O)[C@H](O)[C@H]1O |  | inactive |
| CSC(=O)OCC1=C[C@@H]2OC(=O)C3=CO[C@@H](O[C@@H]4O[C@H](CO)[C@@H](O)[C@H](O)[C@H]4O)[C@H]1[C@@H]32 |  | inactive |
| O=C(O)C1=CO[C@@H](O[C@@H]2O[C@H](CO)[C@@H](O)[C@H](O)[C@H]2O)[C@@H]2C(CO)=C[C@@H](O)[C@H]12 |  | inactive |
| CC(=O)OCC1=C[C@H](O)[C@@H]2C(C(=O)O)=CO[C@@H](O[C@H]3O[C@@H](CO)[C@H](O)[C@@H](O)[C@@H]3O)[C@H]12 |  | inactive |
| O=c1c(O)c(-c2ccc(O)c(O)c2)oc2cc(O)cc(O)c12 [QUERCETIN] | 500 |  |
| O=C(O)C1=CO[C@@H](O[C@@H]2O[C@H](CO)[C@@H](O)[C@H](O)[C@H]2O)[C@@H]2C(CO)=CC[C@H]12 |  | inactive |
